According to ChEMBL document CHEMBL1126660, “Nonpeptide angiotensin II antagonists: N-phenyl-1H-pyrrole derivatives are angiotensin II receptor antagonists” (J Med Chem, 1993):

How the values were obtained:
[1] = organism: Oryctolagus cuniculus; experiment: Compound was evaluated for antagonism of angiotensin II induced contraction of rabbit aorta rings.; type: functional; conditions: read-out: pA2 (converted)
Outline: (§1)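 Paired rabbit aortic rings: control ring given increasing AII concentrations at 30-min intervals; second ring given AII with antagonist added 5 min beforehand. Responses expressed as % of control ring maximal contraction; pD2 for AII from concentration-response curves, pA2 by Schild analysis.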

[2] = target: T1, Type-2 angiotensin II receptor (Rattus norvegicus, UniProt P35351); experiment: Activity against low affinity Angiotensin II receptor, type 2 was measured from the ability to inhibit [125I]angiotensin II binding to rat uterine membrane
T1 sequence (P35351 whole entry): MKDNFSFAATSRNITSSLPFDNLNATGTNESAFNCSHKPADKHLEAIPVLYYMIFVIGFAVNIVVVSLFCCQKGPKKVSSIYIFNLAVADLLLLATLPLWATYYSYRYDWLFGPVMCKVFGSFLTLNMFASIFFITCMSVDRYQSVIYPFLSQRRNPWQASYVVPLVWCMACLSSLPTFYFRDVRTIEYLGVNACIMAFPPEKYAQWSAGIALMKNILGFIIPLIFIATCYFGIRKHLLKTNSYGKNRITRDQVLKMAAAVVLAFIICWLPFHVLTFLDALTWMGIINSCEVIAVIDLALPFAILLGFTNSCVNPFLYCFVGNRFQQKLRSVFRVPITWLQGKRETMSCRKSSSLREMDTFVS

[3] = target: T2, Type-1 angiotensin II receptor B (Rattus norvegicus, UniProt P29089); experiment: Activity against high affinity Angiotensin II receptor, type 1 was measured from the ability to inhibit [125I]angiotensin II binding to rat uterine membrane.
T2 sequence (P29089 whole entry): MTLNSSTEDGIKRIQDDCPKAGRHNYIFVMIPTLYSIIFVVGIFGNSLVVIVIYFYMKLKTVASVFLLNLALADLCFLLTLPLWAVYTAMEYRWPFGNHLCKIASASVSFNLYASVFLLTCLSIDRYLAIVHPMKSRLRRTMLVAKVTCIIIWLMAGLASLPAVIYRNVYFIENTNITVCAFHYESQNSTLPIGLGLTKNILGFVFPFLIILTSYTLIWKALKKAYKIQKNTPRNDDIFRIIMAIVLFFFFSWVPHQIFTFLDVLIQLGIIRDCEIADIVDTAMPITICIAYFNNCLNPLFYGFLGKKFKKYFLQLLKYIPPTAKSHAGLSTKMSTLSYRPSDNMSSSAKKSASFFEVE

[4] = organism: Oryctolagus cuniculus; experiment: Evaluated for antagonism of angiotensin II induced contraction of rabbit aorta rings; type: functional; conditions: read-out: pA2 (converted); outline: as §1

Row | IC50 [2] [nM] | IC50 [3] [nM] | Compound | Kb [1] [nM] | Kb [4] [nM]
1 | – | – | CCCCc1nc(Cl)c(CO)n1Cc1ccc(-c2ccccc2-c2nnn[nH]2)cc1 [LOSARTAN] | 7.94 | –
2 | 3300 | 170 | CCCCc1nc(Cl)c(CO)n1Cc1ccc(-c2ccccc2C(=O)O)cc1 | – | –
3 | – | – | CCCCc1nc(Cl)c(CO)n1Cc1ccc(-n2cccc2C(=O)O)cc1 | 1260 | –
4 | 220000 | – | CCCCc1nc(CCCC)n(Cc2ccc(-n3ccc(-c4nnn[nH]4)c3)cc2)n1 | – | –
5 | – | 6.5 | CCCCc1nc(CCCC)n(Cc2ccc(-c3ccccc3-c3nnn[nH]3)cc2)n1 | – | –

Row | Compound | IC50 [2] [nM] | IC50 [3] [nM] | Kb [1] [nM] | Kb [4] [nM]
6 | CCCCc1nc(CCCC)n(Cc2ccc(-n3c(Cl)cc(Cl)c3-c3nnn[nH]3)cc2)n1 | 810000 | 52 | – | 20
